Legend:
[1] = target: T1, Human immunodeficiency virus type 1 reverse transcriptase (Human immunodeficiency virus 1, UniProt Q72547); experiment: Inhibitory activity against human immunodeficiency virus (HIV) - 1 reverse transcriptase with rCdG as the template primer
In short: (§1)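 Reactions stopped with ice-cold 10% trichloroacetate, filtered through GF/C membrane, washed with ethanol, radiolabel counted by Cerenkov counting. AZTTP and nevirapine as positive controls; IC50 reported.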

[2] = test system: CCRF-CEM; experiment: The compound is evaluated for the cytotoxic concentration for the mock-infected CEM cells; assay type: functional; details: Homo sapiens
In short: (§2)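 XTT cytoprotection assay in CEM-SS cells infected with HIV-1 RF, with uninfected cultures for cytotoxicity, in presence of fetal calf serum. Data as percent of uninfected drug-free control. EC50 is 50% protection from cytopathicity; CC50 is 50% cell death in uninfected cells; TI = CC50/EC50. Triplicates on each of two sister plates, plate EC50s averaged. Confirmed by supernatant RT and p24.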

[3] = test system: CEM-SS; experiment: Inhibitory concentration for cytopathicity of HIV-1 RF in CEM-SS cells; NA means there was no observed inhibition of HIV-1 cytopathicity up to the cytotoxic concentration in uninfected cells.; assay type: functional, cell-based; in short: as §2
[4] = test system: CEM-SS; experiment: Inhibitory concentration for cytopathicity of HIV-1 in CEM-SS cells; assay type: functional, cell-based; details: Homo sapiens; in short: as §2
[5] = The compound is evaluated for the therapeutic index, which is the CC50 divided by the EC50; assay type: functional; in short: as §2
[6] = target: Human immunodeficiency virus type 1 protease (Human immunodeficiency virus 1, UniProt Q72874); experiment: The compound is evaluated for the inhibitory against HIV -1 protease, a 30% inhibition of HIV-1 protease was observed at a concentration of 100 uM
[7] = target: T1, Human immunodeficiency virus type 1 reverse transcriptase; experiment: The compound is evaluated for the inhibitory against HIV -1 reverse transcriptase with rAdT as the template primer.; in short: as §1
[8] = target: Human immunodeficiency virus 1 nucleocapsid (Human immunodeficiency virus 1, UniProt Q76059); experiment: Inhibition of HIV-1 Nucleocapsid protein p7 (no inhibition)
[9] = target: Human immunodeficiency virus type 1 integrase (Human immunodeficiency virus 1, UniProt Q7ZJM1); experiment: The compound is evaluated for the inhibitory against HIV -1 integrase. NI refers to no inhibition.
Sequence of Human immunodeficiency virus type 1 integrase (Q7ZJM1 whole entry): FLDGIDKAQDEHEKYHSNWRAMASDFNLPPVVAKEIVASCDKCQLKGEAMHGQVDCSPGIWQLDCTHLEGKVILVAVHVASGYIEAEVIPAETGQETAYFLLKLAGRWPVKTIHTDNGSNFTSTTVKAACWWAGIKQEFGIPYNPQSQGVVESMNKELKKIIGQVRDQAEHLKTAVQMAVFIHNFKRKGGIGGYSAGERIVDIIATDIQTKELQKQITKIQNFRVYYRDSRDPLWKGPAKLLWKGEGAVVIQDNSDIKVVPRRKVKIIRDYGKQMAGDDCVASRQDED

Sequence of Human immunodeficiency virus 1 nucleocapsid (Q76059 whole entry): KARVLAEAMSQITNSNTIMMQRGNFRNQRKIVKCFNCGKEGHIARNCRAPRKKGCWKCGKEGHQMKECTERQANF

| SMILES | IC50 [1] | CC50 [2] | EC50 [3] | EC50 [4] | TI [5] | IC50 [6] | IC50 [7] | IC50 [8] | IC50 [9] |
| --- | --- | --- | --- | --- | --- | --- | --- | --- | --- |
| COC(=O)c1cc(C(=CCCN)c2cc(Cl)c(OC)c(C(=O)OC)c2)cc(Cl)c1OC | 63 µM | 15 µM | Not Active |  |  |  |  |  |  |
| COC(=O)C=C(c1cc(Cl)c(OC)c(C(=O)OC)c1)c1cc(Cl)c(OC)c(C(=O)OC)c1 | 16 µM | 25 µM | Not Active |  |  |  |  |  |  |
| CC1(C)OC(=O)c2cc(C(=CCCBr)c3cc(Cl)c4c(c3)C(=O)OC(C)(C)O4)cc(Cl)c2O1 | > 100 µM | 176 µM | Not Active |  |  |  |  |  |  |
| COC(=O)c1cc(C(=CC(=O)O)c2cc(Cl)c(OC)c(C(=O)OC)c2)cc(Cl)c1OC | > 100 µM | 48 µM | Not Active |  |  |  |  |  |  |
| COC(=O)c1cc(C(=CCCN=[N+]=[N-])c2cc(Cl)c(OC)c(C(=O)OC)c2)cc(Cl)c1OC | 2 µM | 41.8 µM |  | 0.27 µM | 155 | > 100 µM | 9.9 µM | Not Active | No inhibition |
| CCCCCC=C(c1cc(I)c(OC)c(C(=O)OC)c1)c1cc(I)c(OC)c(C(=O)OC)c1 | 11 µM | > 316 µM | Not Active |  |  |  |  |  |  |
| COC=C(c1cc(Br)c(OC)c(C(=O)OC)c1)c1cc(Br)c(OC)c(C(=O)OC)c1 | > 100 µM | 22 µM | Not Active |  |  |  |  |  |  |
| C=C(c1cc(Br)c(OC)c(C(=O)OC)c1)c1cc(Br)c(OC)c(C(=O)OC)c1 | > 100 µM | 316 µM | Not Active |  |  |  |  |  |  |
| COC(=O)c1cc(C(=CCCOS(C)(=O)=O)c2cc(Cl)c(OC)c(C(=O)OC)c2)cc(Cl)c1OC | 96 µM | 6.9 µM | Not Active |  |  |  |  |  |  |
| COC(=O)c1cc(C(=CCCCCO)c2cc(Cl)c(OC)c(C(=O)OC)c2)cc(Cl)c1OC |  | 10.2 µM | Not Active |  |  |  |  |  |  |
| COc1c(Cl)cc(C(=CCC(=O)O)c2cc(Cl)c(OC)c(C(=O)O)c2)cc1C(=O)O | > 100 µM | > 316 µM | Not Active |  |  |  |  |  |  |
